An excerpt weighted towards active compounds, which were near 3.3% of everything screened.
CendR NRP1 mod: modulators of CendR peptide binding to NRP-1, primary screen, biochemical, fluorescence polarization, uHTS; AID 602438, 2012; FAM-RPARPAR peptide binding to NRP-1; inhibition, % at 25 µM; Neuropilin-1 (Homo sapiens), O14786; actives 0.85% (n = 360,000);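 active = inhibition or corrected inhibition above about 18%, plus a signal ratio from 0.5 to 1.5, limit read from the data, passing the limit was not always enough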
Myeloid diff MLP: induction of myeloid progenitor differentiation, primary screen, cell-based, flow cytometry, MLPCN library | ER-HoxA9 myeloid progenitors, lysozyme-GFP differentiation | actives 1% (n = 360,000) | calls only at 10 µM;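 active = normalized GFP-positive differentiation at or above the plate's own cutoff, the solvent-only control mean plus 3 SD; inconclusive = no clear call, values can overlap the other calls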;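 also: cells exposed to compound for four days before flow analysis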
ABCB6 inh 2: ABCB6 transporter inhibitors, primary screen, K562-ABCB6 cells, flow cytometry, MLPCN library; K562-ABCB6 porphyrin accumulation, 1 h; stronger effect = lower value; fluorescence ratio to DMSO, % at 10 µM; AID 602162, 2011; ATP-binding cassette sub-family B member 6 (Homo sapiens), Q9NP58; actives 0.19% (n = 360,000);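 active = fluorescence ratio to DMSO below 75%, the collection mean minus 3 SD; inconclusive = too few cells collected in the well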;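 also: signal is porphyrin accumulated inside mitochondria; lower ratio means ABCB6 inhibition with less porphyrin fluorescence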
Exocytosis inh: LAMP-1 surface exposure blockers, TALL-104 cells – cell-based, flow cytometry, MLPCN library, primary screen; TALL-104 LAMP-1 surface exposure; cells stimulated with thapsigargin and PMA; inhibition, % at 10 µM; actives 0.66% (n = 360,000); AID 651702, 2012;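 active = inhibition above about 55%, limit read from the data; inconclusive = no clear call, values can overlap the other calls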
ATG4B inhibitor: ATG4B protease inhibitors, primary screen, biochemical, fluorescence, uHTS | ATG4B cleavage of LC3-PLA2, NBD-HPC fluorescence, 1 h | AID 504462, 2011 | actives 0.51% (n = 340,000) | inhibition, % at 8.33 µM | Cysteine protease ATG4B (Homo sapiens), Q9Y4P1; in the data active = inhibition above about 40%
Target sequence (Q9Y4P1 whole entry, looked up): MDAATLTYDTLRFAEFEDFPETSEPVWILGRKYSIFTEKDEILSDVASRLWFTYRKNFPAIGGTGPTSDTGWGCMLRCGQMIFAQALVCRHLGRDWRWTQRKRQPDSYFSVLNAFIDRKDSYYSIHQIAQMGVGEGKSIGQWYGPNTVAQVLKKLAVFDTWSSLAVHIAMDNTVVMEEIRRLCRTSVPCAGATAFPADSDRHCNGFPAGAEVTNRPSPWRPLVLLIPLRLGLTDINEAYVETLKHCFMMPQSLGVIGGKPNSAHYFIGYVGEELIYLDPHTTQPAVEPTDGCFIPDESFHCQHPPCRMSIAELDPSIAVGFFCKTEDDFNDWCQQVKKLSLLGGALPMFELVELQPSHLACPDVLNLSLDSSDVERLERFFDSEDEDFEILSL
Arr AP2 block: inhibitors of beta-arrestin/AP2 binding, primary screen, biochemical, GPCR trafficking, flow cytometry | beta-arrestin 1 C-terminal peptide binding to AP2 beta2-adaptin appendage (human) | FITC-arrestin peptide / GST-AP2 beads; AP2 beta2 appendage carries R879A mutation | inhibition, % at 10 µM | actives 0.31% (n = 340,000) | AID 504490, 2011;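 active = inhibition above a set limit, near 3 SD of compounds lacking own fluorescence, cut at about 54% in these data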
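Assay system: GST-AP2 R879A bound to glutathione beads, E. coli-expressed; Medium: PBS with 0.05% Tween 20 and 0.1% BSA; Also added: fluorescein-tagged arrestin peptide at 50 nM final; Timing: 12 min plus 1 h, RT; Measured by: flow cytometry, FL1 (488/535 nm); Evaluation: percent drop in bead-associated FITC signal.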
Exocytosis CP01: inhibitors of lytic granule exocytosis, confirmation, TALL-104 cells, flow cytometry, Cherry Pick01; inhibition, % at 10 µM; LAMP-1 externalization; stimulated with PMA plus thapsigargin; actives 11% (n = 1,500); shares compounds with Exocytosis inh; AID 651954, 2012; in the data active = inhibition above about 60%
Of the large screens only hits and unclear results are named; the others gave an inactive call (follow-up assays come after a bar, where shown); ! = not active in a repeat.

Cc1ccc(OCCC(=O)OCC(=O)NCc2ccccc2)cc1	none
Cc1nc(N2CCN(C(=O)c3ccco3)CC2)c2c3c(sc2n1)CC(C)CC3 (centres undefined)	Myeloid diff MLP inconclusive
COc1cccc(-c2cc(CC3(O)CCN(CCCc4ccccc4)CC3)on2)c1	Exocytosis inh 62.8 | Exocytosis CP01 inactive
COc1ccc(CCNCC(O)COc2cccc(Br)c2)cc1OC (centres undefined)	none
Cc1ccc(NC(=O)CSc2nnc3ccccn23)cc1S(=O)(=O)N1CCOCC1	Exocytosis inh 81 | Exocytosis CP01 inactive
CCCCNc1c(-c2ccc(OC)c(SC3CCCCC3)c2)nc2ccc(C)cn12	Myeloid diff MLP inconclusive, Exocytosis inh 86.0! | Exocytosis CP01 77.1
CC(=Cc1ccccc1)C=C1SC(=S)N(CCCC(=O)Nc2ccc(C(=O)O)c(O)c2)C1=O	none (no result: ATG4B inhibitor, Arr AP2 block)
COc1ccc2c(c1)C(C)=CC(C)(C)N2S(=O)(=O)c1ccc(NC(C)=O)cc1	none (no result: Myeloid diff MLP)
Cc1c(Br)c([N+](=O)[O-])nn1CC(=O)NCCc1ccc(Cl)cc1	none
O=C1C=CC(=O)N1N(c1ccccc1)c1ccccc1	Exocytosis inh 78.1 | Exocytosis CP01 104.3
CCN(CC)CCn1c(=N)n(CC(=O)c2ccc(C)cc2)c2ccccc21	Exocytosis inh 55.8 | Exocytosis CP01 inactive
CCC(C)NC(=O)c1[nH]c(C)c(C(=O)OC)c1C (centres undefined)	none
COc1ccc2nc3cc(Cl)ccc3c(Nc3cc(C(C)C)c(O)cc3C)c2c1	Myeloid diff MLP inconclusive, Exocytosis inh 62 | Exocytosis CP01 inactive
O=C(NC(=S)Nc1ccc(Cc2ccncc2)cc1)c1ccccc1Cl	none
O=C(c1ccco1)N1CCN(c2nc3ccccc3n3nnnc23)CC1	Exocytosis inh 56 | Exocytosis CP01 inactive
CN(C)S(=O)(=O)c1cccc(NC(=O)COc2ccc(C(=O)c3ccccc3)cc2)c1	Exocytosis inh 58 | Exocytosis CP01 inactive
COc1ccccc1-c1cc(C(F)(F)F)nc(S(=O)(=O)CCCC(=O)NCc2ccc(F)cc2)n1	Exocytosis inh 75 (no result: Myeloid diff MLP) | Exocytosis CP01 inactive
O=C(COC(=O)Cc1n[nH]c(=O)c2ccccc12)Nc1ccc(Cl)cn1	none
COc1cccc(-c2nc(NCc3ccccc3)c3ccccc3n2)c1O	Exocytosis inh 64 | Exocytosis CP01 inactive
O=C(NCc1ccc(Cl)cc1)C1CCCN1C(=O)Nc1ccc(F)cc1 (centres undefined)	none
CCOc1ccc(CN(C)CC(=O)NCc2ccccc2Cl)cc1	none
Cc1nn(C)c(Cl)c1/C=N/OC(=O)c1ccccc1	none
COc1cc(OC)c(NC(=O)[C@@H]2CCC(=O)N2C2OC(=O)c3c2ccc(OC)c3OC)cc1Cl (some centres undefined)	none
Cc1ccc2sc(N(CCCN(C)C)C(=O)c3ccc(S(=O)(=O)N(C)C4CCCCC4)cc3)nc2c1C	Exocytosis inh 61.6 | Exocytosis CP01 inactive
CCOc1cc(CNCCO)cc(Br)c1OCc1ccc(Cl)cc1	Exocytosis inh 63.3 | Exocytosis CP01 inactive
COc1ccccc1Nc1c2ccccc2nc2ccccc12	Myeloid diff MLP inconclusive, Exocytosis inh 82 | Exocytosis CP01 inactive
Cc1noc(C)c1C(=O)Nc1cccc(S(=O)(=O)N2CCOCC2)c1	none
COc1ccc(CC(=O)NCc2ccc(Cl)cc2)cc1S(=O)(=O)N1CCOCC1	none
CC1Cc2ccccc2N1C(=O)COC(=O)c1cccnc1Cl (centres undefined)	none
Cc1ccc(SC[C@H](c2ccccc2)N2CCN(CCc3ccccc3)CCC2=O)cc1	Exocytosis inh 59 | Exocytosis CP01 inactive
CC(C)(C)c1ccc(C(=O)Nc2nnc(Cc3c[nH]c4ccccc34)s2)cc1	none
CC(C)[C@H](NC(=O)c1ccccc1)C(=O)OCC(=O)N1CCc2ccccc2C1	Exocytosis inh 68.3 | Exocytosis CP01 inactive
Cc1ccc2cccc(NC(=O)c3ccc(Br)o3)c2n1	Exocytosis inh 89 | Exocytosis CP01 inactive
CCCCCN(C(=O)CCCSc1nncs1)c1c(N)n(CCCC)c(=O)[nH]c1=O	none
O=C(Nc1ccc(S(=O)(=O)N2CCCC2)cc1)c1ccc(Br)o1	Exocytosis inh 80 | Exocytosis CP01 inactive
CC(C)(C)CC(C)(C)c1ccc(O)c(Cc2ccc(Cl)cc2Cl)c1	none
COc1cccc(-c2nc(NC3CCCC3)c3ccccc3n2)c1O	Exocytosis inh 78 | Exocytosis CP01 inactive
CC1(C(=O)NS(=O)(=O)c2ccc(Cl)cc2)CCN1C(=O)Cc1ccsc1 (centres undefined)	Exocytosis inh 78 (no result: ATG4B inhibitor, Arr AP2 block) | Exocytosis CP01 inactive
OCCN1CCN(c2cc(-c3ccc4ccccc4c3)nc3ccnn23)CC1	Exocytosis inh 59 (no result: ATG4B inhibitor, Arr AP2 block) | Exocytosis CP01 inactive
Cc1ccc(NC(=O)CSc2nnc(C)n2-c2ccccc2)cc1	none
COc1ccc(OCC(=O)N/N=C(\C)CC(=O)Nc2cccc([N+](=O)[O-])c2)cc1	none
COc1ccccc1CNC(=O)CCNS(=O)(=O)c1ccc2[nH]c(=O)oc2c1	none
O=S(=O)(Nc1cc(Sc2ncn[nH]2)c(O)c2ccccc12)c1ccccc1	Exocytosis inh 101 | Exocytosis CP01 103
COc1cccc(OC)c1C(=O)Nc1ccccc1N1CCCC1	none
COC(=O)c1ccc(CCc2cc(O)c(Br)cc2O)cc1	Exocytosis inh 97.7 | Exocytosis CP01 77.0
O/N=C(\c1ccccc1)c1nccc2ccccc12	none
CC(C)=CCC/C(C)=C/CNC(=O)CC1C[C@H](C(=O)N(C(C)C)C(C)C)[C@@]2(C)c3[nH]c4ccccc4c3CCN2C1=O (some centres undefined)	none
Cc1ccc(-n2c(CCc3ccccc3)nnc2SCC(=O)NCc2ccccc2)cc1C	Exocytosis inh 68.1 | Exocytosis CP01 inactive
COc1cccc(N2CCN(c3ncnc4c3[nH]c3ccc(F)cc34)CC2C)c1 (centres undefined)	Myeloid diff MLP inconclusive, Exocytosis inh 98.5 | Exocytosis CP01 103.6
